An excerpt weighted towards active compounds, which were near 2.9% of everything screened.
DDE Tn7 FP inh: disrupts Tn7 cyclic peptide binding to fibrin D-Dimer-E complex. FP displacement of FITC-Tn7 peptide from fibrin DD(E); 0% = median of compound wells per plate. inhibition, % at 8.3 µM. 370,000 tested, 0.13% active. AID 720508;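 active means inhibition above the mean of compounds falling within the control limits plus 3 SD of them, cut at about 14% in these data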;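 further: 0% = plate median of compound wells and 100% = 10 µM Aha-Tn7 peptide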
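system = human fibrin DD(E) protein | quantity = DD(E) 2 µM final | medium = Tris/NaCl/CaCl2 buffer, pH 7.8 | also added = labelled Tn7 tracer, 0.1 µM | compound dosing = single point at 8.3 µM | timing = compound with protein 10 min, then 3 h after probe, room temperature | signal = FP measurement | benchmarks = Aha-Tn7 high control | repeats = one replicate per compound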
Tn6 DDE FP: DD(E)-Tn6 binding inhibition, primary FP screen | P02675 | Fibrin DD(E) TRITC-Tn6 fluorescence polarization displacement | inhibition, % at 8.3 µM | 370,000 tested, 0.21% active;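 active means inhibition above a per-campaign cutoff: mean of compounds within control limits plus 3 SD, cut at about 15% in these data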;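 further: 0% = median of all compound wells on the plate and 100% = blocking peptide control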
CRFBP-R2 block: CRF-BP/CRF-R2 complex antagonism; HEK293 CRF-R2/CRF-BP, CRF-induced calcium fluorescence; 350,000 tested, 0.59% active; inhibition, % at 11.8 µM;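 active means inhibition of the ligand-induced calcium signal above about 50% at the single tested concentration, limit read from the data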
CRFBP-R2 agonist: CRF-BP/CRF-R2 complex agonism; HEK293 CRF-R2/CRF-BP, calcium dye fluorescence (FLIPR); percent of saturating CRF peptide response; activation, % at 13.2 µM; 350,000 tested, 0.46% active;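 active means activation of at least 50%, plus an integration ratio under a set limit after plate pattern correction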;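 further: plate controls were neutral control wells without compound for no effect and CRF at EC100 for full effect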
proKLK7 act: activates the human kallikrein-7 zymogen; purified proKLK7, EDANS-DABCYL substrate fluorescence; 100% is mature enzyme control, 0% vehicle; activation, % at 7 µM; 370,000 tested, 0.9% active; AID 652039;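 active means activation above the mean of all tested compounds plus 3 SD, computed per campaign excluding outliers beyond control limits, cut at about 13% in these data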
CendR NRP1 mod: NRP-1/CendR interaction modulation. O14786. FAM-RPARPAR peptide binding to NRP-1, fluorescence polarization. 360,000 tested, 0.85% active. inhibition, % at 25 µM;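 active means inhibition or corrected inhibition above about 18%, plus a signal ratio from 0.5 to 1.5, limit read from the data, passing the limit was not always enough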
Target sequence (O14786 whole entry, looked up): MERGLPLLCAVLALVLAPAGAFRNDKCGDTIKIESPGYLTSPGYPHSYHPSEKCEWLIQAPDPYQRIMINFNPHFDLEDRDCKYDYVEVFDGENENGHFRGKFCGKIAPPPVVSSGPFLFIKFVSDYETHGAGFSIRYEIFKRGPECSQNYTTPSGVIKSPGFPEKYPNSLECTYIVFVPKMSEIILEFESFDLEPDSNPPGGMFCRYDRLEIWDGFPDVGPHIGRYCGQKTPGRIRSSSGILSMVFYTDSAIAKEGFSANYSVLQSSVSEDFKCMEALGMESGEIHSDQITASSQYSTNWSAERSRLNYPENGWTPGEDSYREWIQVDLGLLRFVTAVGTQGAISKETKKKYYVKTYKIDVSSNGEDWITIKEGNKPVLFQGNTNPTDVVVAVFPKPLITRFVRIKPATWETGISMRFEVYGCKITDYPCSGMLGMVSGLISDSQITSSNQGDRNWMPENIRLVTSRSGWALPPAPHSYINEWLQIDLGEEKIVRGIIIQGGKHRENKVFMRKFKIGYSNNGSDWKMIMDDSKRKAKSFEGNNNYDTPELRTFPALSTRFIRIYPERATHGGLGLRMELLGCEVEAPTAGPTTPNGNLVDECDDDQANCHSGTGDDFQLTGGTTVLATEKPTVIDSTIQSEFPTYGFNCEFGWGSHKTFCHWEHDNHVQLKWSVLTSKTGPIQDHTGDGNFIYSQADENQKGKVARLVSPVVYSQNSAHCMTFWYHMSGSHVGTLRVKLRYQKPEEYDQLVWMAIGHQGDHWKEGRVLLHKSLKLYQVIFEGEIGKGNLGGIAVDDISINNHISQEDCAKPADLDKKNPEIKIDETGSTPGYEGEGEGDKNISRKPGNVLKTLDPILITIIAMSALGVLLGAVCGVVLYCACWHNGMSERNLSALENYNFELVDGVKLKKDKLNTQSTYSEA
Active calls of the source: *; x = no result shown.

SMILES	DDE Tn7 FP inh	Tn6 DDE FP	CRFBP-R2 block	CRFBP-R2 agonist	proKLK7 act	CendR NRP1 mod
CCN1CCC(NCCc2ccc(F)cc2)CC1	6	8	0	2	0	-8
Cc1cc(C)n(CCC(=O)N=Nc2c(O)[nH]c3ccccc23)n1	-8	1	11	-1	-1	9
O=C(O)c1ccc(-c2ccc(/C=c3/sc4nc5ccccc5n4c3=O)o2)cc1Cl	3	0	-86	118*	0	-253
COc1ccc(N2CCN(C(=O)c3cc(=O)c4cc(C)c(C)cc4o3)CC2)cc1	5	-3	111*	-1	-1	-1
CCN(CC)CCCNC(=O)CSc1nnc(-c2ccncc2)n1-c1ccc(OC)cc1	3	-5	x	x	0	x
CCC1COCCS(=O)(=O)N1Cc1cccc(Cl)c1 (stereo not drawn)	-4	5	-1	0	0	4
O=C1CC(c2ccc(Cl)cc2)SC(N(c2ccccc2)c2ccccc2)=N1 (stereo not drawn)	2	4	114*	0	0	2
CCOC(=O)COc1cc(OCC(=O)OCC)c2c3c(c(=O)oc2c1)CCCC3	0	3	2	0	2	-1
CC(NC(=O)c1ccccc1F)C12CC3CC(CC(C3)C1)C2 (stereo not drawn)	-2	0	-1	-1	0	13
CCOC(=O)C1CCN(C(=O)c2ccc(Cl)c(S(=O)(=O)N3CCCC3)c2)CC1	1	3	-2	-1	0	30*
c1ccc(CN2c3ccccc3-c3nc4ccccc4n3C2c2ccccn2)cc1 (stereo not drawn)	3	-8	48	0	-8	2
Cc1ccc2c(c1)c1nnc(SCC(=O)N3CCCc4ccccc43)nc1n2CC(=O)O	-6	-3	7	-1	0	24*
COc1ccc(CC(=O)N/N=C(\C)c2ccc(Br)s2)cc1	-2	11	83*	-1	-1	6
Cc1ccc(OCc2nnc(SCC(=O)c3ccccc3)n2-c2ccccc2)cc1	-8	-7	-3	4	1	-1
Cc1nc(N)sc1-c1csc(Nc2ccccc2)n1	1	-5	79*	-2	-2	-19
COCCNC(=O)/C(C#N)=C/c1c(N2CCN(c3cccc(Cl)c3)CC2)nc2c(C)cccn2c1=O	-9	-1	31	-1	7	19*
CCC(=O)OCCCN1CCC2(CCCCC2)C1=O	-7	1	x	x	x	x
COc1ccccc1CCn1cnc(-c2ccc(OC)c(OC)c2)c1CC(C)C	9	-2	x	x	1	x
c1ccc2c(c1)N=C(N1CCN(Cc3ccc4c(c3)OCO4)CC1)c1ccccc1S2	-6	-6	x	x	0	x
Cc1cc(C)cc(C(=O)OCCN(C)C2CN(Cc3cn(Cc4cccc(F)c4)nn3)S(=O)(=O)C2)c1 (stereo not drawn)	0	-5	x	x	0	x
c1ccc(CNn2nnc3ccccc32)cc1	-3	-8	x	x	0	23*
Cc1ccc2c(c1)N(CCCC(=O)N(C)Cc1ccc(F)cc1)C(=O)CO2	-1	-1	x	x	0	x
Cc1nc(SCC(=O)N2CCOCC2)c2c(=O)n(C)c(=O)n(CC(C)C)c2n1	-5	5	-7	-3	1	24*
CCOC(=O)[C@@]12CN(C(=O)OC(C)(C)C)CC=C1N(Cc1ccc(OC)cc1)C(=O)[C@H]2CC(=O)NCC12CC3CC(CC(C3)C1)C2	-3	-4	x	x	0	x
O=C(NC1CCCCN(Cc2ccc(Cl)cc2)C1=O)C(c1ccccc1)c1ccccc1 (stereo not drawn)	-3	-6	x	x	0	x
SMILES	DDE Tn7 FP inh	Tn6 DDE FP	CRFBP-R2 block	CRFBP-R2 agonist	proKLK7 act	CendR NRP1 mod
Cc1ccc(C(C)(C)C)cc1S(=O)(=O)Nc1nc2ccccc2nc1Cl	3	0	64*	12	0	-5
COc1ccc(Nc2cccccc2=O)cc1	2	1	3	-1	1	12
COc1ccc(CC(=O)NC(=S)Nc2cccc(C)c2)cc1	3	-8	-25	58*	0	5
CCOc1ccc(C(=O)NCC(=O)NCCSc2ccc(Br)cc2)cc1OCC	-1	-7	-5	-4	0	23*
CCOC(=O)C(C)Sc1nc(=O)n2ccccc2n1 (stereo not drawn)	-1	0	2	3	0	19*
O=S(=O)(Nc1nc(-c2sccc2Cl)cs1)c1cc(Cl)ccc1Cl	x	x	59*	-1	x	-73
Cn1c(=O)c2[nH]c(SCCN3CCCCC3)nc2n(C)c1=S	-7	-3	-10	5	0	20*
COC(=O)[C@]12C[C@H](CC(=O)NCCCN3CCCC3=O)C(=O)N(Cc3ccc4c(c3)OCO4)C1=C[C@H](COCc1ccccc1)O[C@@H]2C	-1	1	x	x	0	x
CC(C)Cn1cnc2c(SCc3ccccc3F)nc(N)nc21	0	4	9	-2	0	26*
O=C(COC(=O)Cc1n[nH]c(=O)c2ccccc12)Nc1c(Br)cc([N+](=O)[O-])cc1Br	-5	3	3	0	1	24*
CCOC(=O)c1nn(-c2ccc(F)cc2)cc1O	-2	-6	-2	0	-4	-8
CCOC(=O)c1c2c(n(Cc3ccccc3)c1C)C(=O)C(=O)c1ccccc1-2	10	-4	25	1	-1	32*
O=C1CSC(c2cccc(F)c2)N1c1ccccc1 (stereo not drawn)	4	11	12	0	0	9
c1ccc(Nc2ncnc3c2oc2ccccc23)cc1	1	1	19	0	0	24*
Cc1ccc(NC(=O)C(C)N=C2NS(=O)(=O)c3ccccc32)cc1 (stereo not drawn)	0	-7	14	2	1	-6
Cc1ccccc1N1CCN(C2CCCN(C(=O)CCN3CCCCO3)C2)CC1 (stereo not drawn)	-3	4	-5	-1	0	26*
CCCCSC(=S)NC1CCS(=O)(=O)C1 (stereo not drawn)	-2	-3	-5	0	0	25*
COc1ccccc1N(CC(=O)N1CCc2ccccc2C1)S(C)(=O)=O	6	-2	-4	-2	0	25*
COc1cc2c(cc1NC(=O)CSc1nnc(-c3ccccc3F)n1-c1ccc(C)cc1)oc1ccccc12	2	-8	x	x	0	x
COc1ccc(S[C@]2(C(=O)N(C)C)CC(=O)N(C(=O)c3ccccc3)[C@@H]2c2ccc(OC)cc2)cc1	2	-3	x	x	0	x
C=CCN1C(=O)[C@@H](CC(=O)NCCCN2CCCC2=O)[C@]2(C(=O)OC)CCCCC=C12	6	0	x	x	0	x
COc1cccc2c1cc1c(=O)n(CC(=O)N3CCCC3)nc(C)n12	-6	-6	2	-1	7	13

Bioassay records: PubChem, several laboratories
